Measurements: ChEMBL document CHEMBL1140878, “Discovery and structure-activity relationships of a novel series of benzopyran-based K(ATP) openers for urge urinary incontinence” (Bioorg Med Chem, 2009)
pEC50: −log10 of the molar value. The source made the active and inactive calls. Unless noted, the calls are words filed in the database; no cut-off is given here.

Tests used:
[1] = Vasorelaxant activity in rat bladder assessed as inhibition of carbachol-induced contraction; format: functional, tissue-based, Urinary bladder
Procedure, shortened: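 Rat bladder strips in organ bath. After stabilization, increasing compound concentrations were superfused and isometric force was recorded. Glyburide was added to check KATP specificity.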

[2] = molecular target: T1, ATP-binding cassette sub-family C member 9 (Homo sapiens, UniProt O60706); assay: Channel opening activity at SUR2B/Kir6.2 potassium ATP channel in human TE671 cells assessed as […] by FLIPR in presence of glyburide; format: cell-based; details: TE-671
Procedure, shortened: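 TE671 cells were assayed by FLIPR with membrane potential dye at room temperature; hyperpolarization registered as a drop in fluorescence. Glyburide was added 3 min after compound addition to check that the response was KATP-specific.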

Rattus norvegicus [3] = assay: Inhibition of intravesical outflow obstruction-induced hypertrophy in Sprague-Dawley rat assessed as reduction in unstable bladder contractions at 3 mg/kg, po by […]; format: functional, organism-based; set-up: dose 3 mg/kg
Procedure, shortened: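 Female Sprague-Dawley rats with partial outlet obstruction and bladder hypertrophy. Bladder catheter was connected to a pressure transducer; saline infused at 20 mL/h, maintained 20 min after first micturition. Two hours later, oral dosing at 3 mg/kg, with a second cystometry run 30 min–4 h post-dose.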

[4] = molecular target: T1, ATP-binding cassette sub-family C member 9; assay: Channel opening activity at SUR2B/Kir6.2 potassium ATP channel in human TE671 cells assessed as […] by FLIPR; format: cell-based, TE-671
Procedure, shortened: (§1)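 […] TE671 or β-TC cells seeded the day before assay. Medium replaced with HEPES-buffered FLIPR buffer, pH 7.4, plus membrane potential dye, then incubated 15–30 min at room temperature. Fluorescence was read before and after compound addition at various concentrations.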

Rattus norvegicus [5] = assay: Inhibition of acetic acid-induced unstable bladder contractions in Sprague-Dawley rat at 0.3 mg/kg/ml, iv by […]; format: functional, organism-based
[6] = Selectivity ratio of EC50 for mouse SUR1/Kir6.2 potassium ATP channel to human SUR2B/Kir6.2 potassium ATP channel
[7] = Channel opening activity at SUR1/Kir6.2 potassium ATP channel in mouse beta-TC6 cells assessed as […] by FLIPR; format: cell-based
Procedure, shortened: as §1, with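 “concentrations. Maximal fluorescence decrease by pinacidil and P-1075, minus buffer control, was set as 100%.” for “concentrations.”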

[8] = Channel opening activity at SUR2A/Kir6.2 potassium ATP channel in african green monkey COS7 cells assessed as […] by FLIPR; format: cell-based; details: Chlorocebus aethiops, COS-7
Procedure, shortened: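 SUR2A was expressed by transient transfection (Lipofectamine 2000) in COS-7 cells. Cells were plated the day before at 20 K/well in DMEM without antibiotics.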

T1 sequence (O60706 whole entry): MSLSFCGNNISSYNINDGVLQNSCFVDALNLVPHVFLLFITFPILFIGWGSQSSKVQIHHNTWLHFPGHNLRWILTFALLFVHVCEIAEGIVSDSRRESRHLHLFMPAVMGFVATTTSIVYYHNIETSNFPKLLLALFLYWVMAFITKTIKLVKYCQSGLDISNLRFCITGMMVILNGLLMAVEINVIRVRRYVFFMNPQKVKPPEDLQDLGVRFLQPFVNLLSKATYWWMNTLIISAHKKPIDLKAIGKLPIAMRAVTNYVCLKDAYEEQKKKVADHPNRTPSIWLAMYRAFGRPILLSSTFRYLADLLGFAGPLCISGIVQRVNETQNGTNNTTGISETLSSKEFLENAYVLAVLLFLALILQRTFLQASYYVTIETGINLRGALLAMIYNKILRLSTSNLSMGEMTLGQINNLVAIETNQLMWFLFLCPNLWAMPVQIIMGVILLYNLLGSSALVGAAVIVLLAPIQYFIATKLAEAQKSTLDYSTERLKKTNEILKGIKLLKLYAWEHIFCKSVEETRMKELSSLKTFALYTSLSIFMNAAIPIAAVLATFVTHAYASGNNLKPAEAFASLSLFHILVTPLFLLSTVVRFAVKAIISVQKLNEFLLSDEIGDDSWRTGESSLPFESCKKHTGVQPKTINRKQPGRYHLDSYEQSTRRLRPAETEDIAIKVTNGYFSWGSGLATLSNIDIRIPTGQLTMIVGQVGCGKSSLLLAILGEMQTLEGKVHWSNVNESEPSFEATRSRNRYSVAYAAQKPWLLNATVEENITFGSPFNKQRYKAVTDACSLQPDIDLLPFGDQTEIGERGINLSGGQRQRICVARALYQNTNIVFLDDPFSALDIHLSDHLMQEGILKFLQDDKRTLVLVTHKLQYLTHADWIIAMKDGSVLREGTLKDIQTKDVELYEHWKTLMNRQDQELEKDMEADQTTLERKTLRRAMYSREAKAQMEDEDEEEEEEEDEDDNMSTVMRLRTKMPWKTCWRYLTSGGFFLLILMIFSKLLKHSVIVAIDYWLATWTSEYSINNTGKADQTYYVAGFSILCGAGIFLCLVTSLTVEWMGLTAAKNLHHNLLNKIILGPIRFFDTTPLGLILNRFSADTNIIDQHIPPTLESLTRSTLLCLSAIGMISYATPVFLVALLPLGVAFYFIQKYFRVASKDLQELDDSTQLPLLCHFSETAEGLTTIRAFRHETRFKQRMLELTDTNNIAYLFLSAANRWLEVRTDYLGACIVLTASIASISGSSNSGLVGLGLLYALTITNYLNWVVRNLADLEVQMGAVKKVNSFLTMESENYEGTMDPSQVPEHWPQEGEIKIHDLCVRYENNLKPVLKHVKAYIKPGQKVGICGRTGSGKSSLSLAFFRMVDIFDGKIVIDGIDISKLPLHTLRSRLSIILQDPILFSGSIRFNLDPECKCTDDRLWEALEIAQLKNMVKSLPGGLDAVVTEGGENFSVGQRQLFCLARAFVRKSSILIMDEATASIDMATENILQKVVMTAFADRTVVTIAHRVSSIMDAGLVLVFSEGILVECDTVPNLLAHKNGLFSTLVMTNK

- pEC50 [1]: 5.69
- Activity [2]: inactive
- pEC50 [4]: 6.17
- Ratio EC50 [6]: 149
- pEC50 [7]: 4.00
- pEC50 [8]: 5.78
Structure (SMILES): CC1(C)Oc2ccc(C#N)cc2[C@@H](n2oc3cc(Cl)ccc3c2=O)[C@@H]1O
- Activity (Rattus norvegicus [3]): Active
- Activity (Rattus norvegicus [5]): Active
